According to ChEMBL document CHEMBL3751708, “Structure guided design of potential inhibitors of human calcium-calmodulin dependent protein kinase IV containing pyrimidine scaffold” (Bioorg Med Chem Lett, 2016):

How the values were obtained:
[1] = Cytotoxicity against human HuH7 cells after 48 hrs by MTT assay; format: functional, cell-based; settings: Huh-7, 48 h
Method in brief: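 Exponentially growing HuH7 hepatoma cells at 7000 per well, triplicates, dosed the next day with inhibitors at 5-150 μM for 48 h; curcumin served as positive control. MTT was then added in fresh DMEM for 4-5 h at 37 °C, and formazan was dissolved in DMSO and read at 570 nm. IC50 was derived from percent viability; three independent experiments, mean ± S.D.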

[2] = test system: HEK293; experiment: Cytotoxicity against human HEK293 cells after 48 hrs by MTT assay; format: cell-based; settings: HEK293, 48 h
[3] = target: T1, Calcium/calmodulin-dependent protein kinase type IV (Homo sapiens) (UniProt Q16566); experiment: Binding affinity to human CAMK4 at pH 7.4 by fluorescence emission spectra analysis
T1 sequence (whole entry): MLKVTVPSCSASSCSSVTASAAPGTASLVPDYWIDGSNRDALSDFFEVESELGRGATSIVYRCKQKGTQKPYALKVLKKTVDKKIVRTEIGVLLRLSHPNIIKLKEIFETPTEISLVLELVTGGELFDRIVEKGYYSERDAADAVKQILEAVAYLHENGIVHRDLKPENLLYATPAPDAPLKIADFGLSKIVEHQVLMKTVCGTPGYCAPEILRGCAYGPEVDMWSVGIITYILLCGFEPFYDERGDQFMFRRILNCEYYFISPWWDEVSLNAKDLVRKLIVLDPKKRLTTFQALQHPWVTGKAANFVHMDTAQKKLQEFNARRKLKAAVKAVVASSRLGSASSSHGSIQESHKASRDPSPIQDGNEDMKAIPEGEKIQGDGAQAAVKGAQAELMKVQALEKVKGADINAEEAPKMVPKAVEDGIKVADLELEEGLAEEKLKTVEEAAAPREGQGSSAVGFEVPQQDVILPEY
Method in brief: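 Recombinant CAMKIV kinase domain at 4 μM in 50 mM phosphate pH 7.4 with 150 mM NaCl, 25 °C. Titrated from a 1.0 mM ligand stock up to 132 μM final. Ligands were diluted from DMSO stock and dialyzed in buffer beforehand. Excitation at 280 nm, tryptophan emission read over 300-400 nm. Ka and n taken from a modified Stern–Volmer plot; three measurements.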

[4] = test system: HEK293; experiment: Cytotoxicity against human HEK293 cells up to 25 uM after 48 hrs by MTT assay; format: cell-based; settings: hek293, 48 h
Method in brief: (§1)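 HEK293 cells at 7000 per well, triplicates, treated the next day with inhibitors at 5-150 μM for 48 h. MTT was then added to fresh DMEM for 4-5 h at 37 °C. Formazan was dissolved in DMSO and read at 570 nm. Viability given as percent of untreated control.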

[5] = test system: HEK293; experiment: Cytotoxicity against human HEK293 cells up to 50 uM after 48 hrs by MTT assay; format: cell-based; settings: hek293, 48 h; method in brief: as §1

SMILES	IC50 [1] [µM]	IC50 [2] [µM]	Kapp [3]	Activity [4]	Activity [5]
COc1cc(/C=C/C(=O)CC(=O)/C=C/c2ccc(O)c(OC)c2)ccc1O [CURCUMIN]	48	> 400			
N#Cc1cccnc1N1CCN(c2cc(Oc3cccc4cccnc34)ncn2)CC1	104	> 400	4.6 ×10⁵ /M	Non-toxic	
Nc1cccc(Oc2cc(Oc3cccc4cccnc34)ncn2)c1	116	400	1.6 ×10⁵ /M	Non-toxic	
COc1ccc(Nc2cc(N3CCNCC3)ncn2)cc1	46	> 400	2.2 ×10⁸ /M		Non-toxic
